Measured values from PubChem BioAssay.
The source made the active and inactive calls.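 Rule for the calls, unless noted: active = NADPH fluorescence slope more negative than the mean of all samples by about 3 SD, 99.7% confidence; inactive = the rest.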

Columns and labels:
[1] = inhibitors of TNFa-induced NFkB p65 translocation, primary screen, imaging, HUVEC, MLSMR starter and 10KST1 sets (AID 438;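 active = inhibition above 20% together with a positive visual image hit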;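 note: compound added about 3h40 before a 20 min TNFalpha stimulation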;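 for inhibition: signal is the nuclear over cytoplasmic p65 intensity ratio per well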); conditions: HUVEC TNFa-induced p65 nuclear translocation; cell count: measured here: nuclei count (cytotoxicity indicator), at 2.08 µM; inhibition: at 2 µM, stronger effect = higher value, 0% TNFa-plus-vehicle, 100% no-TNFa wells
[2] = endothelial E-selectin expression blockers – imaging, HUVEC, immunofluorescence, MLSMR starter and 10KST1 sets, primary screen (AID 487;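 active = visually confirmed hit in the image check and inhibition above 20%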;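 for inhibition: signal is fraction of cell area covered by stained E-selectin grains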;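 for nuclei count: 100% = median nuclei count of all wells on the same plate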); conditions: HUVEC TNFalpha-induced E-selectin immunofluorescence imaging, at 2 µM; inhibition: stronger effect = higher value; nuclei count: measured here: cell number, toxicity
[3] = Primary imaging screen for DUSP6 inhibitors that restore phospho-Erk in transfected HeLa cells, chemical complementation (AID 609;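 active = compounds giving at least 50% inhibition in the cell-based MKP-3 phosphatase rescue imaging test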;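 for inhibition: phospho-Erk level distribution per well compared with pooled transfected vehicle control wells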); conditions: HeLa MKP-3 transfected, phospho-Erk imaging KS statistic, at 10 µM, cells stimulated with TPA for 15 min
[4] = biological target: Dual specificity protein phosphatase 6 (Homo sapiens) (UniProt Q16828); test: as above; conditions: HeLa MKP-3 transfected, phospho-Erk imaging KS statistic; at 10 µM; stronger effect = higher value; cells stimulated with TPA for 15 min
Chain of Dual specificity protein phosphatase 6 (Homo sapiens) (Q16828 whole entry, looked up): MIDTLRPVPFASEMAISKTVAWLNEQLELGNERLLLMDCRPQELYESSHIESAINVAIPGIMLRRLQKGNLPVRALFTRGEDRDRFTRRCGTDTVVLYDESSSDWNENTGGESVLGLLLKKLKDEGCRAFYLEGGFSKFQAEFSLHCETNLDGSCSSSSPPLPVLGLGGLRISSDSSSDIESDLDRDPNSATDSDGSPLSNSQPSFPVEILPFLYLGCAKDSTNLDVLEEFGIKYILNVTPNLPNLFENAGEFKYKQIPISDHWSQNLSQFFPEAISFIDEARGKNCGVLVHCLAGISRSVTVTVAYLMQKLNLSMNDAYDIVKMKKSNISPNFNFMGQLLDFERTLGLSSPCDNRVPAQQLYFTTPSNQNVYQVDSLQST

[5] = biological target: Voltage-gated potassium channel subunit beta-2 (Rattus norvegicus) (UniProt P62483); test: inhibitors of rat Kvbeta2 reductase activity – biochemical, NADPH fluorescence, primary screen (AID 622;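 active = fluorescence slope higher than the sample average by over 3 SD, cut at about -0.22 in these data, passing the limit was not always enough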;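 note: slope of raw intensity against log time taken from 70 to 1610 s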); conditions: recombinant KvBeta, 4-cyanobenzaldehyde reduction, at 10 µM, stronger effect = higher value
Chain of Voltage-gated potassium channel subunit beta-2 (Rattus norvegicus) (P62483 whole entry, looked up): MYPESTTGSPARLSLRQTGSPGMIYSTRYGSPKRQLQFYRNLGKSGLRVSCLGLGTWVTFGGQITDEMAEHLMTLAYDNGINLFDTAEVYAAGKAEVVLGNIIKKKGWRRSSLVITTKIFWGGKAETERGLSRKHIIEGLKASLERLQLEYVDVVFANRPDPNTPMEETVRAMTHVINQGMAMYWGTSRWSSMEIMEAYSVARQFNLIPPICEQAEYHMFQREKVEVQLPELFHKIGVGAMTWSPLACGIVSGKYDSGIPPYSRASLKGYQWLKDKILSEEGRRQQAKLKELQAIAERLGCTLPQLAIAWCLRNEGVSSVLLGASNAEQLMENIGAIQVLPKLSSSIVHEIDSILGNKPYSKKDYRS

[6] = biological target: Voltage-gated potassium channel subunit beta-2 (Rattus norvegicus) (UniProt P62483); test: enhancers of rat Kvbeta2 NADPH turnover – biochemical, NADPH fluorescence, primary screen (AID 623); conditions: Recombinant KvBeta, NADPH fluorescence decrease slope, 10 min; at 10 µM; stronger effect = lower value;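 note: fluorescence intensity change per second fitted from 20 to 320 s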
[7] = biological target: Alpha-2C adrenergic receptor (Homo sapiens) (UniProt P18825); test: compounds altering alpha2C-coupled GIRK flux – cell-based, HEK293 alpha2C/GIRK1/2, thallium flux, primary screen (AID 624;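 active = fluorescence slope after compound addition differing from the mean of all screened samples at 99.7% confidence, in either direction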;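 note: slope of fluorescence ratio to pre-addition baseline per second over 15 to 24 s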); conditions: thallium flux BTC fluorescence, at 10 µM, actives lie on both sides
Chain of Alpha-2C adrenergic receptor (Homo sapiens) (P18825 whole entry, looked up): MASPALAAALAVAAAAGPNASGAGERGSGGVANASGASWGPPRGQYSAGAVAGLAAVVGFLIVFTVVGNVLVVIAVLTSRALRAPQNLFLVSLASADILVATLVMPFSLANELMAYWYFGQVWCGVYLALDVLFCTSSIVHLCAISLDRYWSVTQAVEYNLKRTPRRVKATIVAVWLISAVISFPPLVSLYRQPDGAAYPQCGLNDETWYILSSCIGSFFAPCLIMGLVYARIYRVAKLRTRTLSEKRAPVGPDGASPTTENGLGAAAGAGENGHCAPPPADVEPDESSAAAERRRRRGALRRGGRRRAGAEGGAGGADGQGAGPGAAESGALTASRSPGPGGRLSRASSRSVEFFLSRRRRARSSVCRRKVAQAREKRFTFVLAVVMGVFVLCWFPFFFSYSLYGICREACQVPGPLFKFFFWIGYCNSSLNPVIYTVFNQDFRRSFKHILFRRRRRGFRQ

[8] = inhibitors of larval lipid processing in zebrafish, primary screen, whole organism, PED6 fluorescence, gall bladder and intestine (AID 686;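 active = a full or partial loss of lipid-probe fluorescence in the fish gall bladder, intestine or both, judged by eye; inactive = no fluorescence loss, or compound toxic to the fish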;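 note: larvae 5 to 7 days old with five fish per well; signal comes from phospholipase A2 cleavage of quenched PED6 carried via bile; overnight exposure to compound and PED6 before scoring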); conditions: Zebrafish larvae PED6 lipid processing, fluorescence scoring; screened at 20 µM (by protocol)
How it was run: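 system = live zebrafish larvae aged 5-7 days, whole organism | probe or stimulus = ingested quenched lipid PED6 at 100 nM | doses = 20 µM single dose | timing = overnight exposure | detection = fluorescence microscopy with visual scoring of gall bladder and intestine | read-out = visual per-well fluorescence inhibition score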

[9] = loss of swimming-algae plug formation – whole organism, Chlamydomonas reinhardtii, WT vs cilia-less mutant, absorbance, 96-well, primary screen (AID 463189;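 active = inhibition at or above 50% relative to wild type and mutant plate controls; inactive = inhibition below 50%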;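 note: 0% = wild type cc124 cells in DMSO and 100% = ciliumless bld1 mutant cells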); conditions: Chlamydomonas reinhardtii gravitaxis, OD600 absorbance, 2 days; at 10 µM; stronger effect = higher value
[10] = measured here: cell density z-score
[11] = measured here: nuclear c-Myc green intensity z-score
[12] = measured here: nuclear pErk red intensity z-score, stronger effect = higher value

Compound	cell count [1]	inhibition [1]	inhibition [2]	nuclei count [2] [%]	z-score [3, 10]	z-score [3, 11]	z-score [3, 12]	inhibition [4]	fluorescence slope [5]	NADPH fluorescence slope [6]	slope [7]	outcome [8]	inhibition [9]
Cc1nc2c(=O)n(C)c(=O)[nH]c2n1Cc1ccccc1	465	3.5% (inactive)	-59.5% (inactive)	153	0.739	0.0972	1.29	-4.7% (inactive)	-0.394 (inactive)	-4.2e-05 (inactive)	0.00601 (inactive)	inactive	-5.62% (inactive)
Cc1nnc(SCCC#N)n(CCC#N)c1=O	585	-13.5% (inactive)	24.6% (inactive)	164	-0.25	0.45	2.53	1.12% (inactive)	-0.396 (inactive)	-3e-05 (inactive)	0.00584 (inactive)	inactive	7.85% (inactive)
COc1cc(-c2nn3c(COc4ccccc4)nnc3s2)cc(OC)c1OC	497	-2.1% (inactive)	-95% (inactive)	105	-0.725	2.38	0.000132	-4.27% (inactive)	-0.417 (inactive)	-1.5e-06 (inactive)	0.00817 (inactive)	inactive	-11% (inactive)
COc1ccc(C2C(C#N)=C(N)SC(N)=C2C#N)cc1OC	280	-16.8% (inactive)	-21.6% (inactive)	85.8	0.114	1.01	-1.06	-10.5% (inactive)	-0.401 (inactive)	-5.5e-05 (inactive)	0.00592 (inactive)	inactive	-3.02% (inactive)
Cc1ccc(C(C)C)c(OCCNc2nc3c(c(=O)n(C)c(=O)n3C)n2C)c1	605	-26.5% (inactive)	-61.7% (inactive)	165	-0.12	-0.388	2.45	-4.27% (inactive)	-0.422 (inactive)	-5.2e-05 (inactive)	0.0063 (inactive)	inactive	-2.79% (inactive)
COc1cc(-c2cc(C(F)(F)F)n3ncc(C(=O)O)c3n2)cc(OC)c1OC	479	-8.4% (inactive)	-63% (inactive)	123	0.0221	-0.381	0.038	11.3% (inactive)	-0.439 (inactive)	-0.000193 (inactive)	0.00431 (inactive)	inactive	-8.65% (inactive)
Cc1c(NC(=O)C(CC(=O)O)NCc2ccco2)c(=O)n(-c2ccccc2)n1C (configuration not stated)	357	-8% (inactive)	-112% (inactive)	164	-0.725	2.03	1.41	-5.26% (inactive)	-0.44 (inactive)	-0.000144 (inactive)	0.00721 (inactive)	inactive	-0.003% (inactive)
CCOc1ccc(C2C(C(=O)c3ccc(C)o3)=C(O)C(=O)N2CCCN(CC)CC)cc1 (configuration not stated)	518	-20.5% (inactive)	-72.6% (inactive)	151	1.15	-0.0565	0.452	-2.47% (inactive)	-0.509 (inactive)	-3.9e-05 (inactive)	0.00538 (inactive)	inactive	0.749% (inactive)
O=C(O)CC(NCc1ccco1)C(=O)OCCc1ccccc1 (configuration not stated)	534	-1.9% (inactive)	6.5% (inactive)	116	-0.641	0.383	-0.409	-1.75% (inactive)	-0.398 (inactive)	5.7e-06 (inactive)	0.00596 (inactive)	inactive	32.9% (inactive)
Cn1c2ccccc2c2nn(-c3ccccc3)c(=O)cc21	304	-5% (inactive)	-28.5% (inactive)	94.5	-1.04	0.853	-0.375	-8.59% (inactive)	-0.441 (inactive)	-0.000115 (inactive)	0.00467 (inactive)	inactive	-13.4% (inactive)
Clc1ccc(-c2nnc3sc(Cc4cccs4)nn23)cc1	671	-3.4% (inactive)	-156% (inactive)	134	0.365	-1.12	-1.66	22.7% (inactive)	-0.451 (inactive)	-4.9e-05 (inactive)	0.00474 (inactive)	inactive	19.8% (inactive)
CN(C)c1ccc(C=NCCC2(O)CCOC(C)(C)C2)cc1 (configuration not stated)	326	-27% (inactive)	-218% (inactive)	173	-0.673	-1.17	-0.362	8.76% (inactive)	-0.416 (inactive)	-0.000167 (inactive)	0.00576 (inactive)	inactive	-4.27% (inactive)
Cc1cc2c(c(=O)n1CC1CCCO1)C(c1ccc3c(c1)OCO3)C(C#N)=C(N)O2 (configuration not stated)	430	-3.9% (inactive)	-118% (inactive)	138	-0.219	0.61	1.43	-2.91% (inactive)	-0.369 (inactive)	-4.9e-05 (inactive)	0.00655 (inactive)	inactive	-9.27% (inactive)
CCOc1cccc(-c2nnc3sc(-c4cccs4)nn23)c1	464	-0.1% (inactive)	-85.6% (inactive)	99.8	-0.8	1.1	0.15	-2.47% (inactive)	-0.456 (inactive)	-6.5e-05 (inactive)	0.00982 (inactive)	inactive	18.9% (inactive)
